In brackets after ≈: the same amount, converted by molar mass.
What was measured:
Canis familiaris = assay: Vasodilatory activity in dog assessed as increase of femoral blood flow by 100 mL/min administered as intraarterially; assay type: functional, Canis lupus familiaris
Summary of the method: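 Pentobarbital-anesthetized dogs with an electromagnetic flowmeter sensor around a femoral artery. Compound was injected intraarterially through a branch vessel at increasing doses, and the peak flow increase after each dose was recorded. ED100, the dose raising flow 100 mL/min above control, was extrapolated from the dose-response curve.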

Oryctolagus cuniculus = organism: Oryctolagus cuniculus; assay: Blockade of alpha-adrenergic receptor in rabbit aortic strips assessed as reduction of epinephrine-induced response
Summary of the method: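 Rabbit aortic strip sensitized by repeated exposure to 0.01 mcg/mL epinephrine. Responses to this concentration were compared before and after 200 s incubation with rising compound concentrations. Percent blockade was calculated at each concentration. ED50, the concentration blocking the response by 50%, was extrapolated from the concentration-response curve.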

Rattus norvegicus = assay: Antihypertensive activity in Wistar rat assessed as decrease of systolic blood pressure at 31 mg/kg, po up to 8 hrs; assay type: functional, Artery
Summary of the method: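 Renal hypertension in female Wistar rats: figure-of-eight ligature on one kidney, other kidney removed. Rats with systolic pressure above 160 mmHg used, groups of ten. Tail-cuff occlusion with pulse detector measured systolic pressure before and 2, 4, 6, 8 h after a 31 mg/kg oral dose. Value is the mean decrease over 8 h ± standard error.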

Row | ED50 (Oryctolagus cuniculus) | SMILES | ED100 (Canis familiaris) | Activity (Rattus norvegicus)
1 | 0.64 µg/mL | CN(C)CCCN1C(=O)C(CCCCCCCN2CCN(c3ccccc3)CC2)C(=O)c2ccccc21.CO.O=C(O)C(=O)O (configuration not stated) | 205 µg | 12 mmHg
2 |  | COc1ccc(Cc2nccc3cc(OC)c(OC)cc23)cc1OC [PAPAVERINE] | 1825 µg | 
3 | 0.03 µg/mL (≈ 0.107 µM) | Cc1ccc(N(CC2=NCCN2)c2cccc(O)c2)cc1 [PHENTOLAMINE] | 117 µg | 45 mmHg
